Measurements taken from ChEMBL document CHEMBL1136089, “Synthesis and in vitro activity of new methylenepiperidinyl and methylenepyrrolidinyl oxazolidinone antibacterial agents” (Bioorg Med Chem Lett, 2003).
Converted amounts (≈) assume the structure as drawn.

Experiments:
[1] = tested on: Staphylococcus epidermidis; assay: In vitro antibacterial activity against Staphylococcus epidermis C2235; format: functional
Outline: (§1)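 MIC by agar dilution on Mueller–Hinton agar, inoculum 10⁴ CFU/spot. Reported in μg/mL.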

[2] = tested on: Enterococcus faecium; assay: In vitro antibacterial activity against vancomycin-resistant Enterococcus faecium C6487
[3] = tested on: Streptococcus pyogenes; assay: In vitro antibacterial activity against Streptococcus pyogenes ATTCC8668
[4] = tested on: Staphylococcus aureus; assay: In vitro antibacterial against methicillin-susceptible Staphylococcus aureus (MSSA); format: functional
[5] = tested on: Enterococcus faecalis; assay: In vitro antibacterial activity against Enterococcus faecalis C6301 (E. f. 1); format: functional; outline: as §1
[6] = tested on: Staphylococcus epidermidis; assay: In vitro antibacterial activity against Staphylococcus epidermis ATCC 1228; format: functional; outline: as §1
[7] = tested on: Enterococcus faecalis; assay: In vitro antibacterial activity against Enterococcus faecalis C6291 (E. f. 1); format: functional; outline: as §1
[8] = tested on: Staphylococcus aureus; assay: In vitro antibacterial activity against methicillin-resistant Staphylococcus aureus (MRSA); format: functional
[9] = tested on: Staphylococcus aureus; assay: In vitro antibacterial activity against Staphylococcus aureus; format: functional
[10] = tested on: Streptococcus pyogenes; assay: In vitro antibacterial activity against Streptococcus pyogenes C6003
[11] = tested on: Staphylococcus aureus; assay: In vitro antibacterial activity against ciprofloxacin-resistant Staphylococcus aureus (CRSA); format: functional
[12] = Area under curve was determined in male rat; format: ADME, organism-based; conditions: in vivo
Outline: (§2)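 Single oral dose of 15 mg/Kg to rats, with compound dissolved in 50% PEG solution.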

[13] = In vivo activity against Staphylococcus aureus when administered orally for 1 hr in rat at a dose of 15 mg/kg; format: ADME, organism-based; design: dose 15 mg/kg, route oral; conditions: po
[14] = Tmax in male rat; format: ADME, organism-based; conditions: in vivo; outline: as §2
[15] = Cmax in male rat; format: ADME, organism-based; conditions: in vivo; outline: as §2

CC(=O)NC[C@H]1CN(c2ccc(N3CCC(=Cc4cc(-c5csnc5C)no4)CC3)c(F)c2)C(=O)O1
MIC [1]: 4 µg/mL (≈ 7.82 µM)
MIC [2]: 4 µg/mL (≈ 7.82 µM)
MIC [3]: 2 µg/mL (≈ 3.91 µM)
MIC [4]: 16 µg/mL (≈ 31.3 µM)
MIC [5]: 8 µg/mL (≈ 15.6 µM)
MIC [6]: 2 µg/mL (≈ 3.91 µM)
MIC [7]: 8 µg/mL (≈ 15.6 µM)
MIC [8]: 8 µg/mL (≈ 15.6 µM)
MIC [9]: 16 µg/mL (≈ 31.3 µM)
MIC [10]: 8 µg/mL (≈ 15.6 µM)
MIC [11]: 8 µg/mL (≈ 15.6 µM)

CC(=O)NC[C@H]1CN(c2ccc(N3CCC(=CC(C)OC(C)=O)CC3)c(F)c2)C(=O)O1 (stereo partly specified)
MIC [1]: 8 µg/mL (≈ 18.5 µM)
MIC [2]: 4 µg/mL (≈ 9.23 µM)
MIC [3]: 0.25 µg/mL (≈ 0.577 µM)
MIC [4]: 16 µg/mL (≈ 36.9 µM)
MIC [5]: 8 µg/mL (≈ 18.5 µM)
MIC [6]: 2 µg/mL (≈ 4.61 µM)
MIC [7]: 8 µg/mL (≈ 18.5 µM)
MIC [8]: 8 µg/mL (≈ 18.5 µM)
MIC [9]: 16 µg/mL (≈ 36.9 µM)
MIC [10]: 8 µg/mL (≈ 18.5 µM)
MIC [11]: 16 µg/mL (≈ 36.9 µM)

CCOC(=O)C=C1CCN(c2ccc(N3C[C@H](CNC(C)=O)OC3=O)cc2F)CC1
MIC [1]: 8 µg/mL (≈ 19.1 µM)
MIC [2]: 8 µg/mL (≈ 19.1 µM)
MIC [3]: 2 µg/mL (≈ 4.77 µM)
MIC [4]: 16 µg/mL (≈ 38.1 µM)
MIC [5]: 8 µg/mL (≈ 19.1 µM)
MIC [6]: 4 µg/mL (≈ 9.54 µM)
MIC [7]: 8 µg/mL (≈ 19.1 µM)
MIC [8]: 8 µg/mL (≈ 19.1 µM)
MIC [9]: 16 µg/mL (≈ 38.1 µM)
MIC [10]: 8 µg/mL (≈ 19.1 µM)
MIC [11]: 8 µg/mL (≈ 19.1 µM)

CC(=O)C=C1CCN(c2ccc(N3C[C@H](CNC(C)=O)OC3=O)cc2F)CC1
MIC [1]: 8 µg/mL (≈ 20.5 µM)
MIC [2]: 8 µg/mL (≈ 20.5 µM)
MIC [3]: 0.25 µg/mL (≈ 0.642 µM)
MIC [4]: 16 µg/mL (≈ 41.1 µM)
MIC [5]: 8 µg/mL (≈ 20.5 µM)
MIC [6]: 1 µg/mL (≈ 2.57 µM)
MIC [7]: 16 µg/mL (≈ 41.1 µM)
MIC [8]: 16 µg/mL (≈ 41.1 µM)
MIC [9]: 8 µg/mL (≈ 20.5 µM)
MIC [10]: 16 µg/mL (≈ 41.1 µM)
MIC [11]: 16 µg/mL (≈ 41.1 µM)

CC(=O)NC[C@H]1CN(c2ccc(N3CCC(=C(C#N)C#N)C3)c(F)c2)C(=O)O1
MIC [1]: 4 µg/mL (≈ 10.4 µM)
MIC [2]: 16 µg/mL (≈ 41.7 µM)
MIC [5]: 16 µg/mL (≈ 41.7 µM)
MIC [6]: 4 µg/mL (≈ 10.4 µM)
MIC [9]: 8 µg/mL (≈ 20.9 µM)
MIC [11]: 8 µg/mL (≈ 20.9 µM)

CN[C@H](CC(C)C)C(=O)N[C@H]1C(=O)N[C@@H](CC(N)=O)C(=O)N[C@H]2C(=O)N[C@H]3C(=O)N[C@H](C(=O)N[C@H](C(=O)O)c4cc(O)cc(O)c4-c4cc3ccc4O)[C@H](O)c3ccc(c(Cl)c3)Oc3cc2cc(c3O[C@@H]2O[C@H](CO)[C@@H](O)[C@H](O)[C@H]2O[C@H]2C[C@](C)(N)[C@H](O)[C@H](C)O2)Oc2ccc(cc2Cl)[C@H]1O [VANCOMYCIN]
MIC [2]: > 32 µg/mL
MIC [3]: 0.12 µg/mL (≈ 0.0828 µM)
MIC [5]: 1 µg/mL (≈ 0.69 µM)
MIC [7]: 2 µg/mL (≈ 1.38 µM)

CCOC(=O)C(C)=C1CCN(c2ccc(N3C[C@H](CNC(C)=O)OC3=O)cc2F)CC1
MIC [1]: 8 µg/mL (≈ 18.5 µM)
MIC [2]: 8 µg/mL (≈ 18.5 µM)
MIC [3]: 4 µg/mL (≈ 9.23 µM)
MIC [4]: 16 µg/mL (≈ 36.9 µM)
MIC [5]: 8 µg/mL (≈ 18.5 µM)
MIC [6]: 4 µg/mL (≈ 9.23 µM)
MIC [7]: 8 µg/mL (≈ 18.5 µM)
MIC [8]: 8 µg/mL (≈ 18.5 µM)
MIC [9]: 16 µg/mL (≈ 36.9 µM)
MIC [10]: 16 µg/mL (≈ 36.9 µM)
MIC [11]: 8 µg/mL (≈ 18.5 µM)

CC(=O)NC[C@H]1CN(c2ccc(N3CCC(=CC=O)CC3)c(F)c2)C(=O)O1
MIC [1]: 2 µg/mL (≈ 5.33 µM)
MIC [2]: 8 µg/mL (≈ 21.3 µM)
MIC [3]: 2 µg/mL (≈ 5.33 µM)
MIC [4]: 8 µg/mL (≈ 21.3 µM)
MIC [5]: 4 µg/mL (≈ 10.7 µM)
MIC [6]: 1 µg/mL (≈ 2.66 µM)
MIC [7]: 8 µg/mL (≈ 21.3 µM)
MIC [8]: 4 µg/mL (≈ 10.7 µM)
MIC [9]: 8 µg/mL (≈ 21.3 µM)
MIC [10]: 8 µg/mL (≈ 21.3 µM)
MIC [11]: 4 µg/mL (≈ 10.7 µM)

CCOC(=O)C(Cl)=C1CCN(c2ccc(N3C[C@H](CNC(C)=O)OC3=O)cc2F)CC1
MIC [1]: 4 µg/mL (≈ 8.81 µM)
MIC [2]: 4 µg/mL (≈ 8.81 µM)
MIC [3]: 2 µg/mL (≈ 4.41 µM)
MIC [4]: 8 µg/mL (≈ 17.6 µM)
MIC [5]: 2 µg/mL (≈ 4.41 µM)
MIC [6]: 2 µg/mL (≈ 4.41 µM)
MIC [7]: 4 µg/mL (≈ 8.81 µM)
MIC [8]: 16 µg/mL (≈ 35.3 µM)
MIC [9]: 32 µg/mL (≈ 70.5 µM)
MIC [10]: 8 µg/mL (≈ 17.6 µM)
MIC [11]: 16 µg/mL (≈ 35.3 µM)

CC(=O)NC[C@H]1CN(c2ccc(N3CCC(=CC(C)O)CC3)c(F)c2)C(=O)O1 (stereo partly specified)
MIC [1]: 4 µg/mL (≈ 10.2 µM)
MIC [2]: 4 µg/mL (≈ 10.2 µM)
MIC [3]: 2 µg/mL (≈ 5.11 µM)
MIC [4]: 16 µg/mL (≈ 40.9 µM)
MIC [5]: 4 µg/mL (≈ 10.2 µM)
MIC [6]: 2 µg/mL (≈ 5.11 µM)
MIC [7]: 8 µg/mL (≈ 20.4 µM)
MIC [8]: 4 µg/mL (≈ 10.2 µM)
MIC [9]: 8 µg/mL (≈ 20.4 µM)
MIC [10]: 8 µg/mL (≈ 20.4 µM)
MIC [11]: 8 µg/mL (≈ 20.4 µM)

CC(=O)NC[C@H]1CN(c2ccc(N3CCOCC3)c(F)c2)C(=O)O1 [LINEZOLID]
MIC [1]: 2 µg/mL (≈ 5.93 µM)
AUC [12]: 4240 ng·h/mL
half-life [13]: 3.09 h
MIC [3]: 0.5 µg/mL (≈ 1.48 µM)
Tmax [14]: 0.333 h
MIC [6]: 0.5 µg/mL (≈ 1.48 µM)
Cmax [15]: 1390 ng/mL

CCOC(=O)C(C#N)=C1CCN(c2ccc(N3C[C@H](CNC(C)=O)OC3=O)cc2F)CC1
MIC [1]: 2 µg/mL (≈ 4.5 µM)
MIC [2]: 2 µg/mL (≈ 4.5 µM)
MIC [3]: 1 µg/mL (≈ 2.25 µM)
MIC [4]: 4 µg/mL (≈ 9 µM)
MIC [5]: 2 µg/mL (≈ 4.5 µM)
MIC [6]: 1 µg/mL (≈ 2.25 µM)
MIC [7]: 4 µg/mL (≈ 9 µM)
MIC [8]: 4 µg/mL (≈ 9 µM)
MIC [9]: 4 µg/mL (≈ 9 µM)
MIC [10]: 4 µg/mL (≈ 9 µM)
MIC [11]: 4 µg/mL (≈ 9 µM)
